# In ChEMBL document CHEMBL1134841, “Antimalarial alkoxylated and hydroxylated chalcones [corrected]: structure-activity relationship analysis” (J Med Chem, 2001):
# pIC50: −log10 of the molar value.
# Experiments:
# [1] = Ratio of average life span of compound-treated mice (100 mg/kg, ip, 3 days) to that of mice treated with chloroquine (T/C-CQ); format: functional
# Procedure, shortened: (§1)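 Swiss albino mice (male, 4 weeks, ~25 g) inoculated ip with 10^7 P. berghei ANKA parasitized erythrocytes (day 0). Test compound 100 mg/kg/day ip in DMSO, days 1–3, three mice per compound. Control infected groups: DMSO or 4'-butoxy-2,4-dimethoxychalcone (100 mg/kg in DMSO, ip, days 1–3), or chloroquine (52 mg/kg ip in 0.5% Tween buffer pH 7.4, day 1). Survival followed; ratio of mean life spans.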
# Mus musculus [2] = test: Ratio of average life span of compound-treated mice (100 mg/kg, ip, 3 days) to that of mice receiving DMSO (T/C-untreated); format: functional; procedure, shortened: as §1
# Plasmodium falciparum = test: Inhibition of [3H]hypoxanthine incorporation in Plasmodium falciparum K1; format: functional, organism-based; details: Plasmodium falciparum, 48 h
# Procedure, shortened: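 K1 (chloroquine-resistant) parasites cultured in RPMI-1640 with 5% sodium bicarbonate and 10% type O human serum. DMSO stocks were serially diluted 10-fold in medium, covering a 10^6-fold range. Infected erythrocytes at 1–2% parasitemia and 1.5% hematocrit were incubated at 37 °C in a candle jar for 24 h. [3H]hypoxanthine was then added for a further 24 h, cells harvested and scintillation counted. IC50 from nonlinear logistic fit versus untreated control.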
# Mus musculus [3] = test: Ratio of average life span of compound-treated mice (100 mg/kg, ip, 3 days) to that of mice treated with 4''-butoxy-2,4-dimethoxychalcone (comp.41); format: functional; procedure, shortened: as §1
SMILES,T/C-CQ [1],T/C untreated (Mus musculus [2]),pIC50 (Plasmodium falciparum),T/C 41 (Mus musculus [3])
COc1ccc(C(=O)/C=C/c2ccc(C(F)(F)F)cc2)c(OC)c1OC,0.74,1.46,5.52,1.46
CCc1ccc(/C=C/C(=O)c2ccc(OC)cc2OC)cc1,1.18,2.33,5.62,2.33
O=C(/C=C/c1ccccn1)c1ccc(O)cc1,0.49,0.99,4.79,1.03
